# Screening data: PubChem BioAssay, several laboratories
# Furin inh = human furin inhibitors, primary screen, biochemical, fluorescence intensity. P09958. purified furin, fluorogenic substrate cleavage. inhibition, % at 20 µM or 30 µM. 0.061% of 220,000 active. AID 463115, 2010; in the data active = inhibition above about 25%
# ABCB1 inh = ABCB1 efflux pump inhibitors, primary screen, cell-based, multiplex, flow cytometry, ABCG2 counter-screen; CCRF-Adr cells, JC-1 efflux; AID 1326, 2008; inhibition, % at 6.6 µM; 0.067% of 190,000 active; in the data active = inhibition above about 40%;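 also: 0% = vehicle and 100% = reference inhibitor; higher value means more JC-1 retained so stronger ABCB1 efflux block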
# ABCG2 inh = ABCG2 efflux pump inhibitors, primary screen, multiplex with ABCB1, IgMXP3 cells, flow cytometry | 0.1% of 190,000 active | inhibition, % at 6.6 µM | JC-1 efflux | Broad substrate specificity ATP-binding cassette transporter ABCG2 (Homo sapiens), Q9UNQ0 | AID 1325, 2008;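 active = inhibition above 80%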;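 also: 0% = DMSO and 100% = nicardipine control wells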
#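 Test system: IgMXP3 (ABCG2) plus far-red-tagged CCRF-Adr (ABCB1) cells / Amount: 3 million cells/mL in well / Reagent: JC-1 transporter substrate / Timing: 10 min compound exposure, 25 °C / Signal: flow cytometry, 530 nm JC-1 signal / Read-out: percent efflux inhibition, scaled nicardipine 100% to DMSO 0% / Benchmarks: nicardipine as high control, DMSO as low control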
# Arbovirus inh = antivirals against arbovirus infection, primary screen, cell-based, full library, 10K replicate subset; AID 1251, 2008; arbovirus infection cell-based antiviral screen; inhibition, % at 10 µM; 0.37% of 200,000 active; in the data active = inhibition above about 30%
# HSV replic up = enhancers of HSV replication in host cells, fold increase, host cell viability; HSV replication augmentation in cells; maximum fold increase; 0.005% of 220,000 active; AID 1956, 2009; in the data active = maximum fold increase above about 1.5; inconclusive = no clear call, values can overlap the other calls; tested in PC3 cells
# p47phox inh = p47phox/p22phox peptide binding inhibitors, primary screen, biochemical, uHTS, NADPH oxidase regulatory subunit; inhibition, % at 24.7 µM; fluorescence polarization, 2 h; 0.53% of 220,000 active; Neutrophil cytosol factor 1 (Homo sapiens), P14598;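 active = inhibition above about 30%, limit read from the data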;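 also: 0% = p47phox with labelled peptide and 100% = labelled peptide alone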
# An asterisk follows results filed as active; i = inactive; ? = inconclusive; nt = no result shown; + = active, no number. The list is not random: actives were taken first. Their share in the collection is about 0.95%.
SMILES,Furin inh,ABCB1 inh,ABCG2 inh,Arbovirus inh,HSV replic up,p47phox inh
CCOc1ccccc1C(=O)Nc1nn[nH]n1,-21.2,-0.1,0.1,0.8,i,-4.2
O=C(COC(=O)c1cc[n+]([O-])cc1)Nc1ccc([N+](=O)[O-])cc1Cl,-18.5,0.6,2.1,6.1,i,5.2
COc1ccc(C2C=C(c3ccccc3)Nc3nnnn32)cc1 (stereo not drawn),-17.5,-0.1,-0.2,2.9,i,-3.8
O=C(CSc1nc2ccccc2c(=O)n1-c1ccccc1)NCc1ccc2c(c1)OCO2,-17.7,1.1,1.8,-3.3,i,52.6*
O=C(NNS(=O)(=O)c1ccccc1[N+](=O)[O-])c1ccc(O)cc1,-33.6,-0.2,-0.6,-5.6,i,41.8*
Cc1cc(C)n2[nH]c(=O)c(N=Nc3cccc(Cl)c3)c2n1,11.5,0.1,5.0,-9.7,?,-18.9
CCc1nnc(NS(=O)(=O)c2ccc(NC(=O)COc3ccc4ccccc4c3)cc2)s1,-19.4,-0.5,-2.1,42.3*,i,-26.9
COC(=O)c1ccccc1N/C=C/C(=O)c1ccc(Br)cc1,-3.3,nt,4.7,63.0*,i,-17.0
COc1cccc(C(=O)Nc2cccc(C(=O)NC3=NN(c4c(Cl)cc(Cl)cc4Cl)C(=O)C3)c2)c1,-9.7,0.3,0.3,34.4*,i,-23.8
CCC(=O)N1CCc2cc(S(=O)(=O)CCC(=O)Nc3ccc(OC)c(OC)c3)ccc21,-19.9,0.0,0.3,8.1,i,-5.5
C(=N\n1cnnc1)/c1ccc(N2CCOCC2)s1,-15.3,0.2,0.0,-0.2,i,42.8*
Cc1cccc(-n2c(SCC(=O)NCc3ccc4c(c3)OCO4)nc3ccccc3c2=O)c1,4.8,0.3,1.7,-6.7,i,-17.4
CCOC(=O)C1=C(Cc2ccc(C)cc2)C(=O)c2ccccc2C1=O,-20.1,1.3,1.3,1.2,?,29.8
O=C(Nc1ccc(Nc2ccncc2)cc1)c1ccc(Nc2ccnc3ccc([N+](=O)[O-])cc23)cc1[N+](=O)[O-],10.7,nt,nt,nt,i,71.4*
COCCn1c(-c2ccc(Cl)cc2)cnc1SCC(=O)NCc1cccs1,-14.2,0.6,4.7,58.1*,i,-12.8
CC(NC(=O)Cc1ccccc1)c1cc2c(cc1Br)OCCCO2 (stereo not drawn),-7.7,nt,-1.5,7.8,nt,-2.2
Cn1c(-c2c(N)n(-c3ccccc3)c3nc4ccccc4nc23)nc2ccccc21,0.3,1.4,3.7,64.1*,i,4.9
O=C(Nc1nnc(SCc2cccc3ccccc23)s1)C1COc2ccccc2O1 (stereo not drawn),-14.2,-0.1,1.1,20.4,i,-4.1
CCC1=NN2C(=N)/C(=C/c3c(C)nn(-c4ccccc4)c3Cl)C(=O)N=C2S1,-14.0,0.1,1.8,13.6,i,-14.3
c1coc(CNc2c3c(nc4ncnn24)CCCC3)c1,-19.2,0.0,1.5,28.2,i,5.5
CCOC(=O)Nc1ccc(C)cc1NC(=O)OCC,-27.5,0.1,1.1,6.7,nt,-13.0
CCOc1cc(N2CCOCC2)c(OCC)cc1NC1=NCCCCC1,-21.8,0.1,0.6,-3.7,i,60.0*
Clc1ccc(CSc2nnc(-c3ccncc3)o2)cc1,-9.7,0.6,2.8,-28.9,i,-8.9
O=C(NC1=NCCS1)c1ccc(Cl)c(S(=O)(=O)N2CCCC2)c1,-24.6,0.0,1.8,32.1*,i,-1.5
CCC(=O)Nc1ccc(/C(C)=N\NS(=O)(=O)c2ccc(C)cc2)cc1,-23.3,0.3,0.8,11.3,i,169.8*
SMILES,Furin inh,ABCB1 inh,ABCG2 inh,Arbovirus inh,HSV replic up,p47phox inh
COCC(C)n1c(SCc2nc3ccccc3c(=O)[nH]2)nc2ccccc2c1=O (stereo not drawn),-27.1,2.6,7.4,45.0*,i,-7.2
COc1cccc(-c2cc(C(=O)Nc3cnn(Cc4ccc(F)cc4)c3)no2)c1,-19.7,-0.5,16.9,1.3,i,1.0
COc1ccc(C(=O)N2CCC(C(=O)Nc3ccccc3C)CC2)cc1OC,-25.0,0.2,0.5,5.1,i,-8.8
CCOC(=O)C1Nc2ccc(C)cc2C2C=CCC12 (stereo not drawn),nt,nt,nt,nt,i,nt
CCCCCCCC[n+]1cccc(C(=O)N(CC)CC)c1,-1.7,0.4,11.9,4.9,i,-0.3
COC(=O)C[C@H]1c2cc(F)ccc2S(=O)(=O)N1c1ccc(N(C)C)cc1,nt,nt,nt,nt,i,nt
COc1cc2c(C(=O)O)c(C)n(CC(C)C)c2c2ccccc12,-24.1,0.3,1.3,53.6*,nt,-23.9
CNC(=S)NNC(=O)CNc1ccc(C)c(Cl)c1,-41.9,-0.2,0.1,17.9,nt,+
CCCN(CCC)S(=O)(=O)c1ccc(NS(=O)(=O)c2ccc(F)cc2)cc1,-8.7,0.9,3.3,10.1,i,-10.8
Cc1ccc(-n2nnnc2CN2CCCCC2)cc1,-10.1,-0.2,1.7,1.2,i,-16.5
O=C(/C=C/c1cccc([N+](=O)[O-])c1)NC(=S)Nc1ccccc1C(=O)O,-13.0,0.2,3.7,-6.7,i,9.8
CCCOP(=O)(OCCC)C1(Nc2ccc(C)cc2)CCCCC1,26.0*,0.8,2.2,-21.8,nt,-1.3
O=C(Cc1cccs1)N(Cc1ccco1)C1(C(=O)NC2CCCCC2)CCCCC1,-16.2,0.8,2.3,-23.7,i,42.8*
COc1ccc(CNC[C@@H](CCCCN(C)Cc2ccc(OC)cc2)N2C[C@H](c3ccccc3)N(CCc3ccc(Cl)c(Cl)c3)C(=O)C2=O)cc1,-14.1,0.2,6.2,-21.8,i,50.2*
CC(C)CNc1cc(N2CCCC2)ccc1[N+](=O)[O-],-12.3,0.0,2.6,-10.3,i,59.2*
CC(=O)Nc1ccc(C(=O)Nc2cccc(-c3cnc4ccccc4n3)c2)cc1,-23.2,0.1,9.2,-0.6,i,33.3*
CCOC(=O)c1cc2c(N)c(C(=O)c3ccc(Br)cc3)sc2[nH]c1=O,-3.6,-0.8,-0.8,32.3*,i,-8.0
C[C@@H]1CN(c2c(F)c(N)c3c(=O)c(C(=O)O)cn(C4CC4)c3c2F)C[C@H](C)N1,nt,nt,2.5,12.1,nt,-0.1
Cc1cc(C(=O)N2CCN(C/C=C/c3ccccc3)CC2)cs1,-11.8,1.9,6.6,5.3,i,54.3*
CSc1ccccc1NC(=O)CN(C)Cc1ccc(Br)cc1,-27.8,1.0,25.4,9.6,i,6.6
Cc1cc(NC(=O)Cn2cc([N+](=O)[O-])cn2)no1,0.0,-0.1,-0.3,4.4,i,4.3
COc1ccc(-c2csc(NC(=O)c3ccco3)n2)cc1,-22.9,0.0,5.9,65.3*,i,-24.7
